Source: ChEMBL document CHEMBL1828620, “Synthesis of novel 6-phenyl-2,4-disubstituted pyrimidine-5-carbonitriles as potential antimicrobial agents” (2011)
Values after ≈ are worked out from the molar mass of the structure shown.

What follows are molecules tested on Escherichia coli (assay: Antimicrobial activity against Escherichia coli IFO 3301 at 100 ug/disc after 24 hrs by agar disc diffusion method). Details: not given.
Type: functional
Outline: (§1)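 Agar disc diffusion: sterile 8 mm filter-paper discs moistened with compound solution in DMSO, placed on agar plates each pre-inoculated with one organism; plates held at 37 °C; growth inhibition zone diameter measured after 24 h (bacteria) or 48 h (C. albicans).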

Molecule	inhibition zone (IZ)
GENTAMICIN SULFATE	20 mm

Same assay, conditions: IFO 3301, 24 h, read-out: DIZ

Molecule	zone of inhibition at 100 µg/disc
CC1(C)S[C@@H]2[C@H](NC(=O)[C@H](N)c3ccccc3)C(=O)N2[C@H]1C(=O)O.O.O.O [AMPICILLIN TRIHYDRATE]	17 mm

What follows are molecules tested on Staphylococcus aureus (assay: Antimicrobial activity against Staphylococcus aureus IFO 3060 at 100 ug/disc after 24 hrs by agar disc diffusion method). Details: not given.
Type: functional
Outline: as §1

Molecule	inhibition zone (IZ)
GENTAMICIN SULFATE	26 mm

Same assay, conditions: IFO 3060, 24 h, read-out: DIZ

Molecule	zone of inhibition at 100 µg/disc
CC1(C)S[C@@H]2[C@H](NC(=O)[C@H](N)c3ccccc3)C(=O)N2[C@H]1C(=O)O.O.O.O [AMPICILLIN TRIHYDRATE]	23 mm

These molecules were tested on Pseudomonas aeruginosa (assay: Antimicrobial activity against Pseudomonas aeruginosa IFO 3448 at 100 ug/disc after 24 hrs by agar disc diffusion method). Details: not given.
Type: functional
Outline: as §1

Molecule	inhibition zone (IZ)
GENTAMICIN SULFATE	19 mm

Same assay, conditions: IFO 3448, 24 h, read-out: DIZ

Molecule	zone of inhibition at 100 µg/disc
CC1(C)S[C@@H]2[C@H](NC(=O)[C@H](N)c3ccccc3)C(=O)N2[C@H]1C(=O)O.O.O.O [AMPICILLIN TRIHYDRATE]	17 mm

Each molecule was assayed on Bacillus subtilis (assay: Antimicrobial activity against Bacillus subtilis IFO 3007 after 24 hrs by two fold serial dilution method). Details: not given.
Type: functional

Molecule	MIC
GENTAMICIN SULFATE	2 µg/mL

Same assay, conditions: IFO 3007, 24 h

Molecule	MIC
N#Cc1c(-c2ccccc2)nc(SCc2ccc([N+](=O)[O-])o2)[nH]c1=O	1 µg/mL (≈ 2.82 µM)
N#Cc1c(Nc2ccc(F)cc2)nc(SCc2ccc(Cl)cc2)nc1-c1ccccc1	1 µg/mL (≈ 2.24 µM)
CCOCCSc1nc(-c2ccccc2)c(C#N)c(=O)[nH]1	4 µg/mL (≈ 13.3 µM)
CSCCSc1nc(-c2ccccc2)c(C#N)c(=O)[nH]1	8 µg/mL (≈ 26.4 µM)
COCCSc1nc(-c2ccccc2)c(C#N)c(=O)[nH]1	2 µg/mL (≈ 6.96 µM)
N#Cc1c(O)nc(SCc2ccc(Cl)cc2)nc1-c1ccccc1	8 µg/mL (≈ 22.6 µM)
CC1(C)S[C@@H]2[C@H](NC(=O)[C@H](N)c3ccccc3)C(=O)N2[C@H]1C(=O)O.O.O.O [AMPICILLIN TRIHYDRATE]	0.5 µg/mL
N#Cc1c(-c2ccccc2)nc(SCc2ccc(F)cc2)[nH]c1=O	2 µg/mL (≈ 5.93 µM)

The molecules below were run on Candida albicans (assay: Antifungal activity against Candida albicans IFO 0583 at 200 ug/disc after 48 hrs by agar disc diffusion method). Details: IFO 0583, 48 h, read-out: DIZ.
Type: functional
Outline: as §1

Molecule	zone of inhibition at 200 µg/disc
N#Cc1c(-c2ccccc2)nc(SCc2ccc([N+](=O)[O-])cc2)[nH]c1=O	< 10 mm
N#Cc1c(Sc2ccccc2)nc(SCc2ccc(Cl)cc2)nc1-c1ccccc1	< 10 mm
N#Cc1c(-c2ccccc2)nc(SCc2ccc([N+](=O)[O-])o2)[nH]c1=O	11 mm
N#Cc1c(Nc2ccc(F)cc2)nc(SCc2ccc(Cl)cc2)nc1-c1ccccc1	< 10 mm
CCOCCSc1nc(-c2ccccc2)c(C#N)c(=O)[nH]1	< 10 mm
CSCCSc1nc(-c2ccccc2)c(C#N)c(=O)[nH]1	14 mm
COCCSc1nc(-c2ccccc2)c(C#N)c(=O)[nH]1	< 10 mm
N#Cc1c(O)nc(SCc2ccc(Cl)cc2)nc1-c1ccccc1	< 10 mm
N#Cc1c(-c2ccccc2)nc(SCc2ccc(F)cc2)[nH]c1=O	< 10 mm

These molecules were tested on Micrococcus luteus (assay: Antimicrobial activity against Micrococcus luteus IFO 3232 after 24 hrs by two fold serial dilution method). Details: not given.
Type: functional

Molecule	MIC
GENTAMICIN SULFATE	2 µg/mL

Same assay, conditions: IFO 3232, 24 h

Molecule	MIC
N#Cc1c(-c2ccccc2)nc(SCc2ccc([N+](=O)[O-])o2)[nH]c1=O	1 µg/mL (≈ 2.82 µM)
N#Cc1c(Nc2ccc(F)cc2)nc(SCc2ccc(Cl)cc2)nc1-c1ccccc1	4 µg/mL (≈ 8.95 µM)
N#Cc1c(O)nc(SCc2ccc(Cl)cc2)nc1-c1ccccc1	8 µg/mL (≈ 22.6 µM)
CC1(C)S[C@@H]2[C@H](NC(=O)[C@H](N)c3ccccc3)C(=O)N2[C@H]1C(=O)O.O.O.O [AMPICILLIN TRIHYDRATE]	2 µg/mL
N#Cc1c(-c2ccccc2)nc(SCc2ccc(F)cc2)[nH]c1=O	4 µg/mL (≈ 11.9 µM)

What follows are molecules tested on Micrococcus luteus (assay: Antimicrobial activity against Micrococcus luteus IFO 3232 at 100 ug/disc after 24 hrs by agar disc diffusion method). Details: not given.
Type: functional
Outline: as §1

Molecule	inhibition zone (IZ)
GENTAMICIN SULFATE	18 mm

Same assay, conditions: IFO 3232, 24 h, read-out: DIZ

Molecule	zone of inhibition at 100 µg/disc
CC1(C)S[C@@H]2[C@H](NC(=O)[C@H](N)c3ccccc3)C(=O)N2[C@H]1C(=O)O.O.O.O [AMPICILLIN TRIHYDRATE]	19 mm

The molecules below were run on Escherichia coli (assay: Antimicrobial activity against Escherichia coli IFO 3301 after 24 hrs by two fold serial dilution method). Details: not given.
Type: functional

Molecule	MIC
GENTAMICIN SULFATE	0.5 µg/mL

Same assay, conditions: IFO 3301, 24 h

Molecule	MIC
N#Cc1c(-c2ccccc2)nc(SCc2ccc([N+](=O)[O-])o2)[nH]c1=O	2 µg/mL (≈ 5.64 µM)
N#Cc1c(-c2ccccc2)nc(SCc2ccc(F)cc2)[nH]c1=O	8 µg/mL (≈ 23.7 µM)

What follows are molecules tested on Bacillus subtilis (assay: Antimicrobial activity against Bacillus subtilis IFO 3007 at 100 ug/disc after 24 hrs by agar disc diffusion method). Details: not given.
Type: functional
Outline: as §1

Molecule	inhibition zone (IZ)
GENTAMICIN SULFATE	25 mm

Same assay, conditions: IFO 3007, 24 h, read-out: DIZ

Molecule	zone of inhibition at 100 µg/disc
CC1(C)S[C@@H]2[C@H](NC(=O)[C@H](N)c3ccccc3)C(=O)N2[C@H]1C(=O)O.O.O.O [AMPICILLIN TRIHYDRATE]	21 mm

These molecules were tested on Staphylococcus aureus (assay: Antimicrobial activity against Staphylococcus aureus IFO 3060 after 24 hrs by two fold serial dilution method). Details: not given.
Type: functional

Molecule	MIC
GENTAMICIN SULFATE	2 µg/mL

Same assay, conditions: IFO 3060, 24 h

Molecule	MIC
N#Cc1c(-c2ccccc2)nc(SCc2ccc([N+](=O)[O-])o2)[nH]c1=O	0.5 µg/mL (≈ 1.41 µM)
N#Cc1c(Nc2ccc(F)cc2)nc(SCc2ccc(Cl)cc2)nc1-c1ccccc1	2 µg/mL (≈ 4.47 µM)
CCOCCSc1nc(-c2ccccc2)c(C#N)c(=O)[nH]1	4 µg/mL (≈ 13.3 µM)
COCCSc1nc(-c2ccccc2)c(C#N)c(=O)[nH]1	8 µg/mL (≈ 27.8 µM)
N#Cc1c(O)nc(SCc2ccc(Cl)cc2)nc1-c1ccccc1	8 µg/mL (≈ 22.6 µM)
CC1(C)S[C@@H]2[C@H](NC(=O)[C@H](N)c3ccccc3)C(=O)N2[C@H]1C(=O)O.O.O.O [AMPICILLIN TRIHYDRATE]	2 µg/mL
N#Cc1c(-c2ccccc2)nc(SCc2ccc(F)cc2)[nH]c1=O	4 µg/mL (≈ 11.9 µM)

The molecules below were run on Pseudomonas aeruginosa (assay: Antimicrobial activity against Pseudomonas aeruginosa IFO 3448 at 200 ug/disc after 24 hrs by agar disc diffusion method). Details: IFO 3448, 24 h, read-out: DIZ.
Type: functional
Outline: as §1

Molecule	zone of inhibition at 200 µg/disc
N#Cc1c(-c2ccccc2)nc(SCc2ccc([N+](=O)[O-])cc2)[nH]c1=O	< 10 mm
N#Cc1c(Sc2ccccc2)nc(SCc2ccc(Cl)cc2)nc1-c1ccccc1	< 10 mm
N#Cc1c(-c2ccccc2)nc(SCc2ccc([N+](=O)[O-])o2)[nH]c1=O	21 mm
N#Cc1c(Nc2ccc(F)cc2)nc(SCc2ccc(Cl)cc2)nc1-c1ccccc1	< 10 mm
CCOCCSc1nc(-c2ccccc2)c(C#N)c(=O)[nH]1	11 mm
CSCCSc1nc(-c2ccccc2)c(C#N)c(=O)[nH]1	18 mm
COCCSc1nc(-c2ccccc2)c(C#N)c(=O)[nH]1	10 mm
N#Cc1c(O)nc(SCc2ccc(Cl)cc2)nc1-c1ccccc1	12 mm
N#Cc1c(-c2ccccc2)nc(SCc2ccc(F)cc2)[nH]c1=O	14 mm

What follows are molecules tested on Bacillus subtilis (assay: Antimicrobial activity against Bacillus subtilis IFO 3007 at 200 ug/disc after 24 hrs by agar disc diffusion method). Details: IFO 3007, 24 h, read-out: DIZ.
Type: functional
Outline: as §1

Molecule	zone of inhibition at 200 µg/disc
N#Cc1c(-c2ccccc2)nc(SCc2ccc([N+](=O)[O-])cc2)[nH]c1=O	17 mm
N#Cc1c(Sc2ccccc2)nc(SCc2ccc(Cl)cc2)nc1-c1ccccc1	14 mm
N#Cc1c(-c2ccccc2)nc(SCc2ccc([N+](=O)[O-])o2)[nH]c1=O	28 mm
N#Cc1c(Nc2ccc(F)cc2)nc(SCc2ccc(Cl)cc2)nc1-c1ccccc1	18 mm
CCOCCSc1nc(-c2ccccc2)c(C#N)c(=O)[nH]1	24 mm
CSCCSc1nc(-c2ccccc2)c(C#N)c(=O)[nH]1	18 mm
COCCSc1nc(-c2ccccc2)c(C#N)c(=O)[nH]1	22 mm
N#Cc1c(O)nc(SCc2ccc(Cl)cc2)nc1-c1ccccc1	19 mm
N#Cc1c(-c2ccccc2)nc(SCc2ccc(F)cc2)[nH]c1=O	26 mm

Each molecule was assayed on Escherichia coli (assay: Antimicrobial activity against Escherichia coli IFO 3301 at 200 ug/disc after 24 hrs by agar disc diffusion method). Details: IFO 3301, 24 h, read-out: DIZ.
Type: functional
Outline: as §1

Molecule	zone of inhibition at 200 µg/disc
N#Cc1c(-c2ccccc2)nc(SCc2ccc([N+](=O)[O-])cc2)[nH]c1=O	12 mm
N#Cc1c(Sc2ccccc2)nc(SCc2ccc(Cl)cc2)nc1-c1ccccc1	< 10 mm
N#Cc1c(-c2ccccc2)nc(SCc2ccc([N+](=O)[O-])o2)[nH]c1=O	22 mm
N#Cc1c(Nc2ccc(F)cc2)nc(SCc2ccc(Cl)cc2)nc1-c1ccccc1	< 10 mm
CCOCCSc1nc(-c2ccccc2)c(C#N)c(=O)[nH]1	14 mm
CSCCSc1nc(-c2ccccc2)c(C#N)c(=O)[nH]1	21 mm
COCCSc1nc(-c2ccccc2)c(C#N)c(=O)[nH]1	12 mm
N#Cc1c(O)nc(SCc2ccc(Cl)cc2)nc1-c1ccccc1	14 mm
N#Cc1c(-c2ccccc2)nc(SCc2ccc(F)cc2)[nH]c1=O	18 mm

The molecules below were run on Staphylococcus aureus (assay: Antimicrobial activity against Staphylococcus aureus IFO 3060 at 200 ug/disc after 24 hrs by agar disc diffusion method). Details: IFO 3060, 24 h, read-out: DIZ.
Type: functional
Outline: as §1

Molecule	zone of inhibition at 200 µg/disc
N#Cc1c(-c2ccccc2)nc(SCc2ccc([N+](=O)[O-])cc2)[nH]c1=O	14 mm
N#Cc1c(Sc2ccccc2)nc(SCc2ccc(Cl)cc2)nc1-c1ccccc1	12 mm
N#Cc1c(-c2ccccc2)nc(SCc2ccc([N+](=O)[O-])o2)[nH]c1=O	33 mm
N#Cc1c(Nc2ccc(F)cc2)nc(SCc2ccc(Cl)cc2)nc1-c1ccccc1	16 mm
CCOCCSc1nc(-c2ccccc2)c(C#N)c(=O)[nH]1	21 mm
CSCCSc1nc(-c2ccccc2)c(C#N)c(=O)[nH]1	16 mm
COCCSc1nc(-c2ccccc2)c(C#N)c(=O)[nH]1	18 mm
N#Cc1c(O)nc(SCc2ccc(Cl)cc2)nc1-c1ccccc1	20 mm
N#Cc1c(-c2ccccc2)nc(SCc2ccc(F)cc2)[nH]c1=O	22 mm

What follows are molecules tested on Pseudomonas aeruginosa (assay: Antimicrobial activity against Pseudomonas aeruginosa IFO 3448 after 24 hrs by two fold serial dilution method). Details: not given.
Type: functional

Molecule	MIC
GENTAMICIN SULFATE	1 µg/mL

Same assay, conditions: IFO 3448, 24 h

Molecule	MIC
N#Cc1c(-c2ccccc2)nc(SCc2ccc([N+](=O)[O-])o2)[nH]c1=O	4 µg/mL (≈ 11.3 µM)
CC1(C)S[C@@H]2[C@H](NC(=O)[C@H](N)c3ccccc3)C(=O)N2[C@H]1C(=O)O.O.O.O [AMPICILLIN TRIHYDRATE]	2 µg/mL

Each molecule was assayed on Micrococcus luteus (assay: Antimicrobial activity against Micrococcus luteus IFO 3232 at 200 ug/disc after 24 hrs by agar disc diffusion method). Details: IFO 3232, 24 h, read-out: DIZ.
Type: functional
Outline: as §1

Molecule	zone of inhibition at 200 µg/disc
N#Cc1c(-c2ccccc2)nc(SCc2ccc([N+](=O)[O-])cc2)[nH]c1=O	13 mm
N#Cc1c(Sc2ccccc2)nc(SCc2ccc(Cl)cc2)nc1-c1ccccc1	12 mm
N#Cc1c(-c2ccccc2)nc(SCc2ccc([N+](=O)[O-])o2)[nH]c1=O	24 mm
N#Cc1c(Nc2ccc(F)cc2)nc(SCc2ccc(Cl)cc2)nc1-c1ccccc1	19 mm
CCOCCSc1nc(-c2ccccc2)c(C#N)c(=O)[nH]1	17 mm
CSCCSc1nc(-c2ccccc2)c(C#N)c(=O)[nH]1	15 mm
COCCSc1nc(-c2ccccc2)c(C#N)c(=O)[nH]1	17 mm
N#Cc1c(O)nc(SCc2ccc(Cl)cc2)nc1-c1ccccc1	19 mm
N#Cc1c(-c2ccccc2)nc(SCc2ccc(F)cc2)[nH]c1=O	21 mm
